The source made the active and inactive calls. No cut-off for these calls is given here.
What was measured:
Human alphaherpesvirus 1 [1] = assay: Antiviral activity against Human herpesvirus 1 isolate P25 infected in African green monkey vero cells assessed as log reduction in viral titer at 100 uM after 30 mins; assay type: functional
Method in brief: (§1)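 In the time course, HSV-1 clinical isolates (clarified Vero supernatants) were exposed to 100 μM EGCG for varying times up to 60 min. Residual infectivity was then titrated on Vero cells by 5-day CPE endpoint with Reed-Muench calculation. Mean ± SD of three separate experiments.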

Human alphaherpesvirus 1 [2] = assay: Antiviral activity against Human herpesvirus 1 isolate P56 infected in African green monkey vero cells assessed as log reduction in viral titer at 100 uM after 30 mins; assay type: functional; method in brief: as §1
Human alphaherpesvirus 1 [3] = assay: Binding affinity to Envelope glycoprotein D in Human herpesvirus 1 F1 assessed as macromolecular complex formation by SDS-PAGE
Method in brief: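 Purified HSV-1 gB or gD (500 to 700 μg/ml) was incubated with EGCG (250 μg/ml; 545 μM) in 0.1 M potassium phosphate, pH 7.0, at 35°C for 24 h. Products were denatured at 50°C for 15 min in sample buffer and run on 6.5% SDS-PAGE. Bands were stained with Coomassie blue to detect higher-molecular-weight complexes.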

Human alphaherpesvirus 2 [4] = assay: Antiviral activity against Human herpesvirus 2 isolate P47 infected in African green monkey CV1 cells; assay type: functional, organism-based; conditions: Human alphaherpesvirus 2, isolate P47, CV-1
Method in brief: (§2)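 HSV-2 (clinical swab isolates or strain 333) was grown in CV-1 cells and used as clarified supernatant. Virus was exposed to graded EGCG for 1 h in RPMI 1640 with 1% FCS, pH 7.4. Tenfold dilutions were titrated on CV-1 cells, three wells each, 5 days at 37°C, scoring CPE. TCID50 was calculated by Reed-Muench. IC99 was read graphically as 99% titer drop from the zero-concentration titer. Mean of three experiments.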

Human alphaherpesvirus 1 [5] = assay: Antiviral activity against Human herpesvirus 1 F1 assessed as damage of viral particle at 100 uM after 2 hrs by electron microscopy; assay type: functional, organism-based
Human alphaherpesvirus 2 [6] = assay: Antiviral activity against Human herpesvirus 2 isolate P27 infected in African green monkey CV1 cells assessed as log reduction viral titer at 50 uM; assay type: functional, CV-1; method in brief: as §2
Human alphaherpesvirus 1 [7] = assay: Antiviral activity against Human herpesvirus 1 isolate P56 infected in African green monkey vero cells assessed as log reduction in viral titer at 50 uM; assay type: functional
Method in brief: (§3)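 Laboratory HSV-1 F1 or patient-swab HSV-1 isolates were prepared as clarified Vero supernatants. They were incubated 1 h with a range of EGCG concentrations in RPMI 1640/1% FCS at pH 7.4. Titres were determined on Vero cells by 5-day CPE endpoint (Reed-Muench). IC99 was read graphically as 99% titre drop from untreated; mean ± SD, three experiments.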

Human alphaherpesvirus 2 [8] = assay: Antiviral activity against Human herpesvirus 2 isolate P12 infected in African green monkey CV1 cells assessed as log reduction viral titer at 50 uM; assay type: functional, CV-1
Method in brief: (§4)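 HSV-2 patient-swab isolates were grown as clarified CV-1 supernatants and incubated 1 h with a range of EGCG concentrations (RPMI 1640/1% FCS, pH 7.4). They were titrated on CV-1 cells from 10-fold dilutions by 5-day CPE at 37°C, with Reed-Muench TCID50. IC99 was derived graphically as 99% reduction from zero-drug titre; mean ± SD, three experiments.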

Human alphaherpesvirus 1 [9] = assay: Antiviral activity against Human herpesvirus 1 isolate P56 infected in African green monkey vero cells assessed as reduction in viral titer; assay type: functional, organism-based; conditions: Human alphaherpesvirus 1, isolate P56, Vero; method in brief: as §3
Human alphaherpesvirus 1 [10] = assay: Antiviral activity against Human herpesvirus 1 isolate P32 infected in African green monkey vero cells assessed as log reduction in viral titer at 100 uM within 10 mins; assay type: functional; method in brief: as §1
Human alphaherpesvirus 1 [11] = assay: Antiviral activity against Human herpesvirus 1 isolate P56 infected in African green monkey vero cells assessed as reduction in viral titer at 100 uM; assay type: functional, organism-based; method in brief: as §3
Human alphaherpesvirus 2 [12] = assay: Antiviral activity against Human herpesvirus 2 isolate P12 infected in African green monkey CV1 cells assessed as log reduction in viral titer at 100 uM within 20 mins; assay type: functional, CV-1
Method in brief: (§5)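 HSV-2 clinical isolates from clarified CV-1 supernatants were held with 100 μM EGCG for timed intervals, from 10 min onward. Surviving virus was titrated on CV-1 cells by 10-fold dilution and 5-day CPE scoring, with TCID50 by Reed-Muench. Values are mean ± SD, three experiments.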

Human alphaherpesvirus 1 [13] = assay: Antiviral activity against Human herpesvirus 1 isolate P15 infected in African green monkey vero cells assessed as log reduction in viral titer at 100 uM after 30 mins; assay type: functional; method in brief: as §1
Human alphaherpesvirus 2 [14] = assay: Antiviral activity against Human herpesvirus 2 isolate P2 infected in African green monkey CV1 cells assessed as log reduction viral titer at 50 uM; assay type: functional, CV-1; method in brief: as §2
Human alphaherpesvirus 1 [15] = assay: Antiviral activity against Human herpesvirus 1 isolate P42 infected in African green monkey vero cells assessed as log reduction in viral titer at 100 uM after 40 to 60 mins; assay type: functional; method in brief: as §1
Human alphaherpesvirus 2 [16] = assay: Antiviral activity against Human herpesvirus 2 strain 333 infected in African green monkey CV1 cells assessed as log reduction in viral titer at 100 uM; assay type: functional, CV-1
Method in brief: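 Lab strain HSV-2 333 was grown and titrated either in CV-1 cells or in Vero cells. Virus was incubated with 100 μM EGCG for 60 min, then titrated as tenfold dilutions for 5 days at 37°C with CPE scoring. Reed-Muench TCID50 of treated versus control virus gave the titer decrease. Mean of three experiments.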

Human alphaherpesvirus 1 [17] = assay: Antiviral activity against Human herpesvirus 1 isolate P38 infected in African green monkey vero cells assessed as log reduction in viral titer at 100 uM after 40 to 60 mins; assay type: functional; method in brief: as §1
Human alphaherpesvirus 1 [18] = assay: Antiviral activity against Human herpesvirus 1 isolate P25 infected in African green monkey vero cells assessed as log reduction in viral titer at 50 uM; assay type: functional; method in brief: as §3
Human alphaherpesvirus 2 [19] = assay: Antiviral activity against Human herpesvirus 2 isolate P22 infected in African green monkey CV1 cells assessed as log reduction in viral titer at 12.5 uM; assay type: functional, CV-1; method in brief: as §2
Human alphaherpesvirus 2 [20] = assay: Antiviral activity against Human herpesvirus 2 isolate P2 infected in African green monkey CV1 cells assessed as log reduction in viral titer at 12.5 uM; assay type: functional, CV-1; method in brief: as §2
Human alphaherpesvirus 1 [21] = assay: Antiviral activity against Human herpesvirus 1 F1 infected in African green monkey CV1 cells assessed as log reduction in viral titer at 100 uM; assay type: functional, CV-1
Human alphaherpesvirus 2 [22] = assay: Antiviral activity against Human herpesvirus 2 isolate P11 infected in African green monkey CV1 cells assessed as log reduction in viral titer at 100 uM within 10 mins; assay type: functional, CV-1; method in brief: as §5
Human alphaherpesvirus 2 [23] = assay: Antiviral activity against Human herpesvirus 2 isolate P11 infected in African green monkey CV1 cells; assay type: functional, organism-based; conditions: Human alphaherpesvirus 2, isolate P11, CV-1; method in brief: as §4
Human alphaherpesvirus 2 [24] = assay: Antiviral activity against Human herpesvirus 2 strain 333 infected in African green monkey CV-1 cells assessed as log reduction in viral titer at 100 uM after 20 mins; assay type: functional
Method in brief: (§6)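 Time course: clarified CV-1 supernatant of HSV-2 (clinical isolates or strain 333) was exposed to 100 μM EGCG for increasing times. It was then titrated by tenfold dilution on CV-1 cells, three wells per dilution, for 5 days at 37°C with CPE read-out. Reed-Muench TCID50 was compared with the untreated titer. Mean of three separate experiments.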

Human alphaherpesvirus 1 [25] = assay: Antiviral activity against Human herpesvirus 1 isolate P15 infected in African green monkey vero cells assessed as log reduction in viral titer at 50 uM; assay type: functional; method in brief: as §3
Human alphaherpesvirus 2 [26] = assay: Antiviral activity against Human herpesvirus 2 isolate P22 infected in African green monkey CV1 cells assessed as log reduction in viral titer at 100 uM within 20 mins; assay type: functional, CV-1; method in brief: as §6
Human alphaherpesvirus 2 [27] = assay: Antiviral activity against Human herpesvirus 2 isolate P22 infected in African green monkey CV1 cells assessed as log reduction viral titer at 50 uM; assay type: functional, CV-1; method in brief: as §2

## O=C(O[C@@H]1Cc2c(O)cc(O)cc2O[C@@H]1c1cc(O)c(O)c(O)c1)c1cc(O)c(O)c(O)c1 [EPIGALOCATECHIN GALLATE]
Human alphaherpesvirus 1 [1]
  FC: 2
Human alphaherpesvirus 1 [2]
  FC: 2
Human alphaherpesvirus 1 [3]
  Activity: Active
Human alphaherpesvirus 2 [4]
  IC99: 12.5 µM
Human alphaherpesvirus 1 [5]
  Activity: Active
Human alphaherpesvirus 2 [6]
  FC: >4
Human alphaherpesvirus 1 [7]
  FC: 2
Human alphaherpesvirus 2 [8]
  FC: >4
Human alphaherpesvirus 1 [9]
  IC99: 18.3 µM
Human alphaherpesvirus 1 [10]
  FC: 2
Human alphaherpesvirus 1 [11]
  Activity: Active
Human alphaherpesvirus 2 [12]
  FC: 3
Human alphaherpesvirus 1 [13]
  FC: 2
Human alphaherpesvirus 2 [14]
  FC: >4
Human alphaherpesvirus 1 [15]
  FC: 3
Human alphaherpesvirus 2 [16]
  FC: 4
Human alphaherpesvirus 1 [17]
  FC: 3
Human alphaherpesvirus 1 [18]
  FC: 2
Human alphaherpesvirus 2 [19]
  FC: >=2
Human alphaherpesvirus 2 [20]
  FC: >=2
Human alphaherpesvirus 1 [21]
  FC: 3.5
Human alphaherpesvirus 2 [22]
  FC: 2
Human alphaherpesvirus 2 [23]
  IC99: 12.5 µM
Human alphaherpesvirus 2 [24]
  FC: >=3
Human alphaherpesvirus 1 [25]
  FC: 2
Human alphaherpesvirus 2 [26]
  FC: 3
Human alphaherpesvirus 2 [27]
  FC: >4

Reference: ChEMBL document CHEMBL1629542, “Epigallocatechin gallate inactivates clinical isolates of herpes simplex virus” (Antimicrob Agents Chemother, 2008)
